Source: PubChem BioAssay (several laboratories)
The list is not random: actives were taken first. Their share in the collection is about 4.8%.
PAFAH1B2 FP inh – inhibitors of human PAFAH1B2; recombinant PAFAH1B2, FP-rhodamine activity probe, fluorescence polarization; P68402; 340,000 compounds, 1.2% hits; inhibition, % at 3.39 µM; AID 492953;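 active = inhibition above the mean of all tested compounds plus 3 SD, cut at about 24% in these data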
GRIN3A LBD mod – modulators (binders) of human NR3A ligand-binding domain | NR3A LBD differential scanning fluorimetry, Tm shift; 0% = protein alone, 100% = glycine-bound protein | Tm shift relative to glycine control, % at 25 µM | 340,000 compounds, 2.5% hits | AID 1259313;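 active = melting temperature shift of at least 10% of the positive control shift, at one fixed dose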
PAFAH2 FP inh – PAFAH2 (human) inhibition; recombinant PAFAH2, FP-rhodamine activity probe, fluorescence polarization; inhibition, % at 3.39 µM; 340,000 compounds, 0.99% hits;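 active = inhibition above the mean over all tested compounds plus 3 SD, cut at about 30% in these data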;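 note: inhibitors block probe labeling of enzyme so polarization drops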
pPAFAH inh – inhibitors of human plasma PAF acetylhydrolase (pPAFAH). recombinant pPAFAH, FP-rhodamine probe fluorescence polarization. Q13093. inhibition, % at 3.39 µM. 330,000 compounds, 1.5% hits;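 active = inhibition above the mean inhibition across the screen plus 3 SD, cut at about 25% in these data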;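 note: inhibitors block binding of the rhodamine activity-based probe so polarization drops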
PAFAH1B3 inh – blocks human PAF acetylhydrolase 1B catalytic subunit 3; Q15102; recombinant PAFAH1B3, FP-rhodamine probe, fluorescence polarization; inhibition, % at 3.39 µM; 340,000 compounds, 0.28% hits; AID 492972;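 active = inhibition above the screen-wide average of all tested compounds plus 3 SD, cut at about 25% in these data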
Target sequence (Q15102 whole entry, looked up): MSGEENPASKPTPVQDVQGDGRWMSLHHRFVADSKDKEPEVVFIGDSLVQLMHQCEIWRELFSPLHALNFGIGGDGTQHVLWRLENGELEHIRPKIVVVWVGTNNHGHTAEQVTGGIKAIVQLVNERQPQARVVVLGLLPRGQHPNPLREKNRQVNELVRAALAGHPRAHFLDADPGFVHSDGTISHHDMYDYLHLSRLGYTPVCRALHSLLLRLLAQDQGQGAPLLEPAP
UCH37 inh – human UCH37 deubiquitinating enzyme inhibition. purified proteasome/UCH37, Ub-AMC cleavage fluorescence. inhibition, % (test concentration not listed). 330,000 compounds, 0.33% hits;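 active = mean inhibition over replicate wells above about 20%, limit read from the data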
Target sequence (Q9Y5K5 whole entry, looked up): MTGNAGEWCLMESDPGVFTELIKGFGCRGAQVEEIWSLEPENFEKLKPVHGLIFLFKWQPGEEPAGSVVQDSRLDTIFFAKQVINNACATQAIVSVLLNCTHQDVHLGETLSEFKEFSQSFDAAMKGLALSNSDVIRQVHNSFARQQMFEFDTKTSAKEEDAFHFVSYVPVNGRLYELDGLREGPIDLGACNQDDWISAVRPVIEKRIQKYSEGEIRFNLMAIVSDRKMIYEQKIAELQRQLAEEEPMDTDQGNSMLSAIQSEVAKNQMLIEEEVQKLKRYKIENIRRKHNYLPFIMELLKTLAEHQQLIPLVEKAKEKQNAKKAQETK
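Schedule: 30 min plus 25 min, room temperature / Material: human UCH37 within purified proteasomes / Technique: AMC fluorescence intensity at 355/460 nm / Buffer or medium: pH 7.4 Tris-HCl (50 mM) with ovalbumin, ATP-MgCl2, DTT / Controls: wells without proteasome as full block, compound-free enzyme plus substrate as uninhibited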
Hits are given with their value; – = inactive; · = no result given.

SMILES	PAFAH1B2 FP inh	GRIN3A LBD mod	PAFAH2 FP inh	pPAFAH inh	PAFAH1B3 inh	UCH37 inh
O=C(NN=Cc1ccccc1O)C1SCCCS1	·	·	·	·	·	–
COCc1cc(C)nc(OCC(=O)NN=Cc2ccc(-c3cccc([N+](=O)[O-])c3)o2)c1C#N	·	·	·	·	·	–
O=C(N/N=C/c1ccncc1)c1cccc(NC(=O)c2ccc(Cl)cc2)c1	–	26	–	–	–	·
O=C1ON=C(c2ccccc2)/C1=C/c1ccc(O)cc1	–	–	–	–	–	–
COc1ccc(Nc2nc3ccccc3nc2NS(=O)(=O)c2ccc(NC(C)=O)cc2)cc1	–	12	–	27	–	–
CC(=O)Nc1cccc(NC(=O)c2ccc(COc3ccccc3)cc2)c1	–	–	–	·	–	–
O=C(Nc1nc2ccc(S(=O)(=O)N3CCCCC3)cc2s1)c1cccnc1	–	–	–	–	–	–
CC(=O)Nc1ccc(NC(=O)c2cc(-c3ccc(C)c(C)c3O)n[nH]2)cc1	–	39	–	–	–	–
Cc1ccc(NC(=O)Nc2cccnc2)cc1Cl	–	30.7	–	·	–	–
FC(F)(F)c1cccc(NC(=S)NCc2ccc(Cl)cc2)c1	–	20.2	–	–	–	–
COc1cc([N+](=O)[O-])cc(C=NNC(=O)C(C)Nc2cccc3ccccc23)c1O (centres undefined)	·	·	·	·	·	–
c1csc(CNc2nc(-c3cccs3)nc3ccccc23)c1	–	–	–	–	–	–
O=C1OC[C@H]2CCCN2C(=O)[C@@H](CC(=O)N(CCO)Cc2ccccc2)C/C=C\C[C@@H]1Cc1ccc(F)cc1	30.9	–	–	–	–	–
C[C@H](CO)N1C[C@H](C)[C@@H](CN(C)S(=O)(=O)c2ccc(F)cc2)Oc2c(NC(=O)Nc3ccc(C(F)(F)F)cc3)cccc2C1=O	24.3	20.5	–	–	–	–
Nc1ccccc1-c1nc2ccccc2[nH]c1=O	–	–	–	·	–	–
C/C(=N\O)C1/C(=N/O)CC2C1C2(C)C (centres undefined)	33.7	–	–	–	–	·
O=C1NC(=S)S/C1=C\c1cc(Cl)ccc1Cl	–	–	–	·	–	–
CCC(/C=C1\Sc2ccc(OC)cc2N1CC)=C\c1sc2ccc(OC)cc2[n+]1CCCS(=O)(=O)[O-]	–	–	–	–	–	–
Cc1ccc(S(=O)(=O)N2[C@@H](c3ccc(C(C)(C)C)cc3)C(C(=O)O)=CC[C@H]2c2cccc(Cl)c2)cc1	78	–	–	–	–	–
CCCC(C)NC(=O)COC(=O)c1ccc2c(c1)C(=O)N(Cc1ccco1)C2=O (centres undefined)	–	–	–	25	–	–
O=C(NNC1CC(=O)N(c2ccc(Cl)cc2)C1=O)c1ccccn1 (centres undefined)	–	–	–	–	–	26
Brc1ccc(Nc2ncnc3[nH]ncc23)cc1	·	26	·	–	·	–
COc1cc(/C=C2/CC/C(=C/c3ccc(O)c(OC)c3)C2=O)ccc1O	–	14	–	–	–	–
COC(=O)c1ccc(N2NC(=O)/C(=C/c3ccc(-c4ccc(Cl)c(C(=O)O)c4)o3)C2=O)cc1	–	–	–	·	–	–
CCOC(=O)c1sc(NC(=O)c2ccc(S(=O)(=O)N3CCOCC3)cc2)cc1C	–	20.4	–	–	–	–
SMILES	PAFAH1B2 FP inh	GRIN3A LBD mod	PAFAH2 FP inh	pPAFAH inh	PAFAH1B3 inh	UCH37 inh
O=S(=O)(NCCc1ccccc1)c1ccc(Br)cc1	28	–	–	–	–	–
CC(=O)Nc1ccc(/C=C/c2ccc3c([N+](=O)[O-])cccc3n2)cc1	–	–	–	–	–	–
N/C(=N\N=C/c1ccc(Br)cc1)N/N=C\c1ccc(Br)cc1	–	28	–	–	–	·
O=C(O)c1ccc(C=NNc2ccc(F)cc2F)cc1	·	·	·	·	·	–
O=C(CSc1nnc(Nc2ccccc2)s1)Nc1ccc(S(=O)(=O)N2CCOCC2)cc1	–	17.9	–	–	–	–
Cc1cccc(N(CC(=O)NC(C)(C)C)C(=O)CS(=O)CC(=O)Nc2ccc3c(c2)OCO3)c1 (centres undefined)	–	–	–	–	–	–
CC(=O)c1c(C)[nH]c(C(=O)Nc2nc(-c3ccc(-c4ccccc4)cc3)cs2)c1C	–	11.0	–	–	–	–
CC1(C)Nc2ccccc2N(CC(=O)N2CCCCC2)C1=O	–	–	–	–	–	–
O=C(Nc1ccc2c(c1)CCC2)c1ccccc1	–	14.4	–	–	–	–
CCCn1ncc(C=NO)c1C	·	·	·	·	·	–
COc1ccccc1NS(=O)(=O)c1ccc(NN=Cc2ccccc2OCC(=O)O)c([N+](=O)[O-])c1	·	·	·	·	·	–
Oc1ccc(NC(=S)Nc2ccccc2)cc1	–	–	–	–	–	–
FC(F)(F)c1nc2cc3nc4ccccc4[nH]c3cc2n1	–	–	–	30.6	–	–
CS(=O)(=O)N(Cc1ccc(Cl)cc1)c1ccc(C(=O)N/N=C/c2cc3ccccc3nc2Cl)cc1	–	10.2	–	–	–	·
COc1ccccc1/C=C/C(=O)OCC(=O)NCCC1=CCCCC1	–	–	–	–	–	–
c1ccc(-c2ccc3ccccc3n2)cc1	–	31.9	–	–	–	–
COc1ccc(C(C)=NOCC(=O)N=Nc2c(O)[nH]c3ccccc23)cc1	·	·	·	·	·	–
COc1ccc(NC(=O)COC(=O)C23CC4CC(CC(O)(C4)C2)C3)cc1Cl	–	–	–	–	–	–
CC(C)c1ccc(C=c2sc3nc(-c4ccncc4)nn3c2=O)cc1	·	·	·	·	·	–
Cc1cc(C)c(-c2cc(C(=O)Nc3cc(C)ccc3C)[nH]n2)c(O)c1	–	–	–	–	–	–
NC(=O)c1ccsc1NC(=O)COC(=O)c1ccc(Cl)c(N)c1	–	23	–	–	–	–
Cn1c2ccccc2c2cc(C=NNC(=O)c3cc(O)cc(O)c3)ccc21	·	·	·	·	·	–
Cc1c(CCC(=O)O)c(=O)oc2cc(OCc3cccc(F)c3)ccc12	–	–	–	–	–	–
COc1cccc(C=NNC(=O)c2c(C)nc3ccc(Br)cn23)c1O	·	·	·	·	·	46
COc1ccc(NC(=O)CCCNC(=O)c2ccc(Cl)cc2)cc1S(=O)(=O)N1CCCCC1	–	12.0	–	·	–	–
SMILES	PAFAH1B2 FP inh	GRIN3A LBD mod	PAFAH2 FP inh	pPAFAH inh	PAFAH1B3 inh	UCH37 inh
Cc1ccc2nc(CSc3nc(C)cc(C)c3C#N)[nH]c2c1	–	–	–	26	–	–
O=C(NN=Cc1ccncc1)c1ccc(NC(=O)c2ccc(Cl)cc2)cc1	·	·	·	·	·	–
COc1cccc(C=NNC(N)=S)c1OS(=O)(=O)c1ccccc1	·	·	·	·	·	–
CCOC(=O)N1CCC(N2C(=O)c3ccc(C(=O)Nc4cccc(OC)c4)cc3C2=O)CC1	–	10.6	–	–	–	–
S=C(Nc1ccc(Cl)c(Cl)c1)N1CCN(c2ccccn2)CC1	–	11	–	–	–	–
COc1ccccc1N(C)S(=O)(=O)c1ccc(C(=O)OCC(=O)N(C)c2ccccc2)cc1	–	–	–	–	–	–
Cc1ccc(C(=O)NN=Cc2sc(=O)n(Cc3cccc(C(=O)O)c3)c2Cl)cc1	·	·	·	·	·	–
COc1ccc(OC)c(C2Nc3c(Cl)ccc(C(=O)O)c3C3C=CCC32)c1 (centres undefined)	–	–	–	25	–	–
Nc1ccc(C(=O)CC(=O)Nc2ccc(Cl)cc2)cc1	–	12	–	–	–	–
CCc1ccc(C=NNC(=O)c2c[nH]c3ccccc23)s1	·	·	·	·	·	–
Cc1cccc(SCc2noc(C(=O)NCC3CCCO3)c2C(=O)O)c1 (centres undefined)	–	–	–	–	–	–
C/C(=N\Nc1ccc(Cl)c(C(=O)O)c1)c1ccc(Br)s1	–	–	–	27	–	·
O=C(NCCCN1CCOCC1)C(=O)NN=Cc1cccc2ccccc12	·	·	·	·	·	–
O=C(CSc1nc2ccccc2o1)N1c2ccccc2Sc2ccc(C(F)(F)F)cc21	–	12	–	–	–	–
